What was measured:
[1] = biological target: Macrophage metalloelastase (Homo sapiens, UniProt P39900); experiment: Inhibition of MMP12 (unknown origin)-mediated Mca-Pro-Leu-Gly-Leu-Dpa-Ala-Arg-NH2 by fluorimetric assay
Neutrophil collagenase = Neutrophil collagenase (Homo sapiens, UniProt P22894); experiment: Inhibition of MMP8 (unknown origin)-mediated Mca-Pro-Leu-Gly-Leu-Dpa-Ala-Arg-NH2 by fluorimetric assay
Procedure, shortened: (§1)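 Activity read fluorimetrically; values reported as inhibition constants (Ki). The same assay format was used for each of MMP-1, -7, -8 and -13.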

Collagenase 3 = Collagenase 3 (Homo sapiens, UniProt P45452); experiment: Inhibition of MMP13 (unknown origin)-mediated Mca-Pro-Leu-Gly-Leu-Dpa-Ala-Arg-NH2 by fluorimetric assay; procedure, shortened: as §1
Interstitial collagenase = biological target: T1, Interstitial collagenase (Homo sapiens, UniProt P03956); experiment: Inhibition of MMP1 (unknown origin)-mediated Mca-Pro-Leu-Gly-Leu-Dpa-Ala-Arg-NH2 by fluorimetric assay; procedure, shortened: as §1
T1 sequence (P03956 whole entry): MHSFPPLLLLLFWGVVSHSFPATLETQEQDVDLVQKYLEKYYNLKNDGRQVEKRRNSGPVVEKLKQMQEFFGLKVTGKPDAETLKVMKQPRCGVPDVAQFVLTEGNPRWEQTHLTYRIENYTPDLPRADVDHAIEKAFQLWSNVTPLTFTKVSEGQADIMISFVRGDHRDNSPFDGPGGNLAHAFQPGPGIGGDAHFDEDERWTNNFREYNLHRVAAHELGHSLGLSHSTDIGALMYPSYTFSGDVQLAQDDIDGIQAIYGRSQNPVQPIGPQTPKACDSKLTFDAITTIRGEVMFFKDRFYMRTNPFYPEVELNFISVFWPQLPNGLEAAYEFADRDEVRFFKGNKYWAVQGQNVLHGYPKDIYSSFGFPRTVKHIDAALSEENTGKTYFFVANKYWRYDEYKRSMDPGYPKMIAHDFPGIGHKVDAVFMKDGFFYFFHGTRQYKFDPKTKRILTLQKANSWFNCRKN

Matrilysin = biological target: T2, Matrilysin (Homo sapiens, UniProt P09237); experiment: Inhibition of MMP7 (unknown origin)-mediated Mca-Pro-Leu-Gly-Leu-Dpa-Ala-Arg-NH2 by fluorimetric assay; procedure, shortened: as §1
T2 sequence (P09237 whole entry): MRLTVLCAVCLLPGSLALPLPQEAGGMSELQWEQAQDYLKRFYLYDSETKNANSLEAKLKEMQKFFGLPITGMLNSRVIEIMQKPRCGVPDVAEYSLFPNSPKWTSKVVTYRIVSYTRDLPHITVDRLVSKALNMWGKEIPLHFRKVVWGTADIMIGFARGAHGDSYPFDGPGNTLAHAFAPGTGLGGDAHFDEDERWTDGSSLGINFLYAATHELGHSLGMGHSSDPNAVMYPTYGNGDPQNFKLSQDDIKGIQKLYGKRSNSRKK

Neutrophil collagenase, sequence (P22894 whole entry): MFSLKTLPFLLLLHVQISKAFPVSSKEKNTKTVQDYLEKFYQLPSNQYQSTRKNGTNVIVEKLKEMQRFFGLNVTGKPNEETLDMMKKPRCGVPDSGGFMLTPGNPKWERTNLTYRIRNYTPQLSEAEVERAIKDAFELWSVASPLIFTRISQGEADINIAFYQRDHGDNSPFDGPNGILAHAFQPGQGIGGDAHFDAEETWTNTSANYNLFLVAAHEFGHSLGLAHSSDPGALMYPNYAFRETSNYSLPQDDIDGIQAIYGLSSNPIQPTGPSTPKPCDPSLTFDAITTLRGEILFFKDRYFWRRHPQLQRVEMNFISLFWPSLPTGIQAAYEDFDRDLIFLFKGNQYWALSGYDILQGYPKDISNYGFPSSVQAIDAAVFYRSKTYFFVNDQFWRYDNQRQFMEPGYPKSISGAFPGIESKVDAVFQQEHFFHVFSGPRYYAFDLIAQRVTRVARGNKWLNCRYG
Macrophage metalloelastase, sequence (P39900 whole entry): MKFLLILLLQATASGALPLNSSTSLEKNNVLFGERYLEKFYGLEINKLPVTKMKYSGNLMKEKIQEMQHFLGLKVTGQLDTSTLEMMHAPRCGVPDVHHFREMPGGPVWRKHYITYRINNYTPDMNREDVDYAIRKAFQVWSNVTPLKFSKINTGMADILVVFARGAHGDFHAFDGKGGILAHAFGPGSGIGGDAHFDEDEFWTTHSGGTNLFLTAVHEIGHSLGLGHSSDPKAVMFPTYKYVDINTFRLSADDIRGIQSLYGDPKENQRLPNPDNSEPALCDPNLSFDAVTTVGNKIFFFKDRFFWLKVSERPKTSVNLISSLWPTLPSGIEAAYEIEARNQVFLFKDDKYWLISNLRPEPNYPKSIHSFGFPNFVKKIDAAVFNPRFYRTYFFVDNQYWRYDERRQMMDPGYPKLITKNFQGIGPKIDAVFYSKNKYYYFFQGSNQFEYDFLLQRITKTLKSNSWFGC

SMILES	Ki [1] [µM]	Ki (Neutrophil collagenase) [µM]	Ki (Collagenase 3) [µM]	Ki (Interstitial collagenase) [µM]	Ki (Matrilysin) [µM]
O=C(O)CNS(=O)(=O)CCc1ccc(Cl)s1	0.272	0.364	0.323		
O=C(NO)C1CCCN1S(=O)(=O)CCc1ccc(-c2ccccc2)cc1 (single isomer, unassigned)	0.002	0.003	0.001		
COc1ccc(S(=O)(=O)NCC(=O)NO)cc1	0.02				4
O=C(CNS(=O)(=O)CCc1ccc(Cl)s1)NO	0.006	0.037	0.006		
O=C(CNS(=O)(=O)c1ccccc1)NO	0.062	0.24	0.042	3.4	4
COc1ccc(CCS(=O)(=O)N2CCC[C@H]2C(=O)NO)cc1	0.001	0.004	0.001		
O=C(NO)[C@@H]1CCCN1S(=O)(=O)CCc1ccc(Cl)s1	0.009	0.006	0.003		
O=C(NO)[C@H]1CCCN1S(=O)(=O)CCc1ccc(Oc2ccccc2)cc1	0.005	0.098	0.01		
O=C(CNS(=O)(=O)CCc1ccccc1)NO	0.023	0.075	0.049	5.7	10.7
O=C(CNS(=O)(=O)c1ccc(-c2ccccc2)cc1)NO	0.002	0.009	0.002	0.365	5
O=C(CNS(=O)(=O)CCc1ccc(Oc2ccccc2)cc1)NO	0.01	0.032	0.019		

The remaining compounds from weak to strong by Ki [1], led by results:

Ki [1] [µM]	Ki (Neutrophil collagenase) [µM]	Ki (Collagenase 3) [µM]	Ki (Interstitial collagenase) [µM]	Ki (Matrilysin) [µM]	SMILES
18			0.365		O=C(O)CNS(=O)(=O)c1ccc(-c2ccccc2)cc1
0.672	0.275	0.175			O=C(O)[C@@H]1CCCN1S(=O)(=O)c1ccc(Cl)s1
0.016	0.043	0.014	1.8	7	O=C(NO)[C@H]1CCCN1S(=O)(=O)CCc1ccccc1
0.015	0.02	0.035	19.7	18.5	O=C(CNS(=O)(=O)CCc1ccc2c(c1)OCO2)NO
0.01	0.014	0.012			COc1ccc(CCS(=O)(=O)NCC(=O)NO)cc1
0.007	0.007	0.005			O=C(O)CNS(=O)(=O)CCc1ccc(-c2ccccc2)cc1
0.005	0.013	0.01	7	6	O=C(NO)[C@@H]1CCCN1S(=O)(=O)CCc1ccc2c(c1)OCO2
